Measured values reported in ChEMBL document CHEMBL2034835, “A solvent free, four-component synthesis and 1,3-dipolar cycloaddition of 4(H)-pyrans with nitrile oxides: synthesis and discovery of antimycobacterial activity of enantiomerically pure 1,2,4-oxadiazoles” (2012).
≈ marks a conversion by molar mass, not a printed value.

These compounds were tested on Mycobacterium tuberculosis (assay: Antitubercular activity against Mycobacterium tuberculosis H37Rv after 28 days by agar dilution method). Conditions: not given.
Format: functional
Procedure, shortened: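 Agar dilution, following NCCLS guidance, on Middlebrook 7H11 with OADC supplement containing ten-fold serial dilutions of drug. H37Rv inoculum was taken from fresh 7H11/OADC slants, adjusted to 1 mg/mL wet weight in 0.05% Tween 80 saline and diluted 10^-2 to about 10^7 cfu/mL. 5 µL was spotted per tube and incubated at 37 °C for 28 days. MIC is the lowest concentration giving complete growth inhibition.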
For `C[C@H](c1ccccc1)N1CC2=C(OC(N)=C(c3nc(-c4ccccc4)no3)C2c2ccccc2)/C(=C/c2ccccc2)C1` (stereo in doubt; 9a), the MIC was 11.07 µM (≈ 6.25 µg/mL).
`C[C@H](c1ccccc1)N1CC2=C(OC(N)=C(c3nc(-c4ccc(Cl)cc4)no3)C2c2ccccc2)/C(=C/c2ccccc2)C1` (stereo in doubt; 9b) gave an MIC of 5.22 µM (≈ 3.13 µg/mL).
`Cc1ccc(/C=C2\CN([C@H](C)c3ccccc3)CC3=C2OC(N)=C(c2nc(-c4ccc(Cl)cc4)no2)C3c2ccc(C)cc2)cc1` (stereo in doubt; 9d) showed an MIC of 2.49 µM (≈ 1.56 µg/mL).
In the case of `C[C@H](c1ccccc1)N1CC2=C(OC(N)=C(c3nc(-c4ccc(Cl)cc4)no3)C2c2ccccc2Cl)/C(=C/c2ccccc2Cl)C1` (stereo in doubt; 9f), the MIC is reported as 0.6 µM (≈ 0.401 µg/mL).
Work on `C[C@H](c1ccccc1)N1CC2=C(OC(N)=C(c3nc(-c4ccc(Cl)cc4)no3)C2c2ccc(Cl)cc2Cl)/C(=C/c2ccc(Cl)cc2Cl)C1` (stereo in doubt; 9h) yielded an MIC of 0.27 µM (≈ 0.199 µg/mL).
`C[C@H](c1ccccc1)N1CC2=C(OC(N)=C(c3nc(-c4ccccc4)no3)C2c2cccc3ccccc23)/C(=C/c2cccc3ccccc23)C1` (stereo in doubt; 9i) was tested, and the MIC was 18.8 µM (≈ 12.5 µg/mL).
For `C[C@H](c1ccccc1)N1CC2=C(OC(N)=C(c3nc(-c4ccccc4)no3)C2c2ccccc2)/C(=C/c2ccccc2)C1` (stereo in doubt; 10a), the MIC was 2.76 µM (≈ 1.56 µg/mL).
`C[C@H](c1ccccc1)N1CC2=C(OC(N)=C(c3nc(-c4ccc(Cl)cc4)no3)C2c2ccccc2)/C(=C/c2ccccc2)C1` (stereo in doubt; 10b) gave an MIC of 2.6 µM (≈ 1.56 µg/mL).
`Cc1ccc(/C=C2\CN([C@H](C)c3ccccc3)CC3=C2OC(N)=C(c2nc(-c4ccccc4)no2)C3c2ccc(C)cc2)cc1` (stereo in doubt; 10c) showed an MIC of 5.28 µM (≈ 3.13 µg/mL).
`Cc1ccc(/C=C2\CN([C@H](C)c3ccccc3)CC3=C2OC(N)=C(c2nc(-c4ccc(Cl)cc4)no2)C3c2ccc(C)cc2)cc1` (stereo in doubt; 10d) showed an MIC of 0.64 µM (≈ 0.401 µg/mL).
For `C[C@H](c1ccccc1)N1CC2=C(OC(N)=C(c3nc(-c4ccccc4)no3)C2c2ccccc2Cl)/C(=C/c2ccccc2Cl)C1` (stereo in doubt; 10e), the MIC was 0.63 µM (≈ 0.399 µg/mL).
With `C[C@H](c1ccccc1)N1CC2=C(OC(N)=C(c3nc(-c4ccc(Cl)cc4)no3)C2c2ccccc2Cl)/C(=C/c2ccccc2Cl)C1` (stereo in doubt; 10f) the MIC was 0.15 µM (≈ 0.1 µg/mL).
With `C[C@H](c1ccccc1)N1CC2=C(OC(N)=C(c3nc(-c4ccccc4)no3)C2c2ccc(Cl)cc2Cl)/C(=C/c2ccc(Cl)cc2Cl)C1` (stereo in doubt; 10g) the MIC was 0.57 µM (≈ 0.4 µg/mL).
`C[C@H](c1ccccc1)N1CC2=C(OC(N)=C(c3nc(-c4ccc(Cl)cc4)no3)C2c2ccc(Cl)cc2Cl)/C(=C/c2ccc(Cl)cc2Cl)C1` (stereo in doubt; 10h) showed an MIC of 0.07 µM (≈ 0.0516 µg/mL).
In the case of `C[C@H](c1ccccc1)N1CC2=C(OC(N)=C(c3nc(-c4ccccc4)no3)C2c2cccc3ccccc23)/C(=C/c2cccc3ccccc23)C1` (stereo in doubt; 10i), the MIC is reported as 4.71 µM (≈ 3.13 µg/mL).
With `C[C@H](c1ccccc1)N1CC2=C(OC(N)=C(c3nc(-c4ccc(Cl)cc4)no3)C2c2cccc3ccccc23)/C(=C/c2cccc3ccccc23)C1` (stereo in doubt; 10j) the MIC was 4.48 µM (≈ 3.13 µg/mL).

Same assay, conditions: Mycobacterium tuberculosis, H37Rv, 672 h; read-out: MIC
For `Cc1ccc(/C=C2\CN([C@H](C)c3ccccc3)CC3=C2OC(N)=C(c2nc(-c4ccccc4)no2)C3c2ccc(C)cc2)cc1` (stereo in doubt; 9c), the MIC was 10.5 µM (≈ 6.25 µg/mL).
In the case of `C[C@H](c1ccccc1)N1CC2=C(OC(N)=C(c3nc(-c4ccccc4)no3)C2c2ccccc2Cl)/C(=C/c2ccccc2Cl)C1` (stereo in doubt; 9e), the MIC is reported as 1.23 µM (≈ 0.779 µg/mL).
Work on `C[C@H](c1ccccc1)N1CC2=C(OC(N)=C(c3nc(-c4ccccc4)no3)C2c2ccc(Cl)cc2Cl)/C(=C/c2ccc(Cl)cc2Cl)C1` (stereo in doubt; 9g) yielded an MIC of 1.11 µM (≈ 0.78 µg/mL).
In the case of `C[C@H](c1ccccc1)N1CC2=C(OC(N)=C(c3nc(-c4ccc(Cl)cc4)no3)C2c2cccc3ccccc23)/C(=C/c2cccc3ccccc23)C1` (stereo in doubt; 9j), the MIC is reported as 8.94 µM (≈ 6.25 µg/mL).
Work on `CC[C@@H](CO)NCCN[C@@H](CC)CO` [ETHAMBUTOL] yielded an MIC of 7.64 µM (≈ 1.56 µg/mL).
In the case of `NNC(=O)c1ccncc1` [ISONIAZID], the MIC is reported as 0.36 µM (≈ 0.0494 µg/mL).
`CO[C@H]1/C=C/O[C@@]2(C)Oc3c(C)c(O)c4c(O)c(c(/C=N/N5CCN(C)CC5)c(O)c4c3C2=O)NC(=O)/C(C)=C\C=C\[C@H](C)[C@H](O)[C@@H](C)[C@@H](O)[C@@H](C)[C@H](OC(C)=O)[C@@H]1C` [RIFAMPIN] showed an MIC of 0.12 µM (≈ 0.0988 µg/mL).

Each compound was assayed on Mycobacterium tuberculosis (assay: Ratio of rifampicin MIC to compound MIC for Mycobacterium tuberculosis H37Rv). Conditions: not given.
Format: functional
With `C[C@H](c1ccccc1)N1CC2=C(OC(N)=C(c3nc(-c4ccc(Cl)cc4)no3)C2c2ccc(Cl)cc2Cl)/C(=C/c2ccc(Cl)cc2Cl)C1` (stereo in doubt; 10h) the Ratio was 1.7.

Each compound was assayed on Mycobacterium tuberculosis (assay: Ratio of isoniazid MIC to compound MIC for Mycobacterium tuberculosis H37Rv). Conditions: not given.
Format: functional
`C[C@H](c1ccccc1)N1CC2=C(OC(N)=C(c3nc(-c4ccc(Cl)cc4)no3)C2c2ccc(Cl)cc2Cl)/C(=C/c2ccc(Cl)cc2Cl)C1` (stereo in doubt; 10h) gave a Ratio of 5.1.

What follows are compounds tested on Mycobacterium tuberculosis (assay: Ratio of ciprofloxacin MIC to compound MIC for Mycobacterium tuberculosis H37Rv). Conditions: not given.
Format: functional
`C[C@H](c1ccccc1)N1CC2=C(OC(N)=C(c3nc(-c4ccc(Cl)cc4)no3)C2c2ccc(Cl)cc2Cl)/C(=C/c2ccc(Cl)cc2Cl)C1` (stereo in doubt; 10h) gave a Ratio of 67.3.

Each compound was assayed on Mycobacterium tuberculosis (assay: Ratio of ethambutol MIC to compound MIC for Mycobacterium tuberculosis H37Rv). Conditions: not given.
Format: functional
In the case of `C[C@H](c1ccccc1)N1CC2=C(OC(N)=C(c3nc(-c4ccc(Cl)cc4)no3)C2c2ccc(Cl)cc2Cl)/C(=C/c2ccc(Cl)cc2Cl)C1` (stereo in doubt; 10h), the Ratio is reported as 109.
